Measured values reported in ChEMBL document CHEMBL1155222, “Synthesis and anticancer activity of N-bis(trifluoromethyl)alkyl-N'-thiazolyl and N-bis(trifluoromethyl)alkyl-N'-benzothiazolyl ureas” (2009).
Values belong to the compound of their own block, whether it stands above or below them.

Legend:
Type in all cases: functional
SN12C = assay: Anticancer activity against human SN12C cells after 48 hrs by sulforhodamine B assay
Outline: (§1)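 NCI 60-cell-line panel; cells grown in RPMI 1640 with 5% FBS and 2 mM L-glutamine, plated at 5000–40,000 cells/well and preincubated 24 h at 37 °C, 5% CO2. Compounds came from DMSO stocks diluted in medium with gentamicin and were tested at five final concentrations, 10^-4 to 10^-8 M, for 48 h. Cells were fixed with TCA, stained with SRB and read at 515 nm. GI50, TGI and LC50 were derived as log molar values.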

SK-MEL-2 = assay: Anticancer activity against human SK-MEL-2 cells after 48 hrs by sulforhodamine B assay; details: SK-MEL-2, 48 h
Outline: (§2)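 NCI 60-cell-line screen. Cells grown in RPMI 1640 with 5% FBS and 2 mM L-glutamine, plated at 5000–40,000 cells/well, and preincubated 24 h at 37 °C under 5% CO2. Compounds were taken from DMSO stocks and tested at five final concentrations, 10^-4 to 10^-8 M, for 48 h. Cells were TCA-fixed, stained with 0.4% SRB, and read at 515 nm. GI50, TGI and LC50 were derived as log molar values.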

OVCAR-5 = assay: Anticancer activity against human OVCAR5 cells after 48 hrs by sulforhodamine B assay; details: OVCAR-5, 48 h; outline: as §2
IGROV-1 = assay: Anticancer activity against human IGROV1 cells after 48 hrs by sulforhodamine B assay; details: IGROV-1, 48 h; outline: as §2
SK-MEL-28 = assay: Anticancer activity against human SK-MEL-28 cells after 48 hrs by sulforhodamine B assay; details: SK-MEL-28, 48 h; outline: as §2
U-251 = assay: Anticancer activity against human U251 cells after 48 hrs by sulforhodamine B assay; details: U-251, 48 h; outline: as §1
OVCAR-8 = assay: Anticancer activity against human OVCAR8 cells after 48 hrs by sulforhodamine B assay; details: OVCAR-8, 48 h; outline: as §2
CAKI-1 = assay: Anticancer activity against human Caki1 cells after 48 hrs by sulforhodamine B assay; details: CAKI-1, 48 h; outline: as §2
786-0 = assay: Anticancer activity against human 786-0 cells after 48 hrs by sulforhodamine B assay; details: 786-0, 48 h; outline: as §2
HCT-116 = assay: Anticancer activity against human HCT116 cells after 48 hrs by sulforhodamine B assay; details: HCT-116, 48 h; outline: as §2
HCT-15 = assay: Anticancer activity against human HCT15 cells after 48 hrs by sulforhodamine B assay; details: HCT-15, 48 h; outline: as §2
SK-OV-3 = assay: Anticancer activity against human SKOV3 cells after 48 hrs by sulforhodamine B assay; details: SK-OV-3, 48 h; outline: as §2
SR = assay: Anticancer activity against human SR cells after 48 hrs by sulforhodamine B assay; outline: as §1
SK-MEL-5 = assay: Anticancer activity against human SK-MEL-5 cells after 48 hrs by sulforhodamine B assay; details: SK-MEL-5, 48 h; outline: as §2
NCI-H322M = assay: Anticancer activity against human NCI-H322M cells after 48 hrs by sulforhodamine B assay; outline: as §2
SF-539 = assay: Anticancer activity against human SF539 cells after 48 hrs by sulforhodamine B assay; details: SF-539, 48 h; outline: as §2
T47D = assay: Anticancer activity against human T47D cells after 48 hrs by sulforhodamine B assay; outline: as §1
[1] = Anticancer activity against human Hs 578T cells after 48 hrs by sulforhodamine B assay; outline: as §2
HOP-92 = assay: Anticancer activity against human HOP92 cells after 48 hrs by sulforhodamine B assay; details: HOP-92, 48 h; outline: as §2
CCRF-CEM = assay: Anticancer activity against human CCRF-CEM cells after 48 hrs by sulforhodamine B assay; outline: as §2
HOP-62 = assay: Anticancer activity against human HOP62 cells after 48 hrs by sulforhodamine B assay; details: HOP-62, 48 h; outline: as §2
RXF 393 = assay: Anticancer activity against human RXF393 cells after 48 hrs by sulforhodamine B assay; details: RXF 393, 48 h; outline: as §2
M14 = assay: Anticancer activity against human M14 cells after 48 hrs by sulforhodamine B assay; details: M14, 48 h; outline: as §2
UO-31 = assay: Anticancer activity against human UO31 cells after 48 hrs by sulforhodamine B assay; details: UO-31, 48 h; outline: as §1
OVCAR-4 = assay: Anticancer activity against human OVCAR4 cells after 48 hrs by sulforhodamine B assay; details: OVCAR-4, 48 h; outline: as §2
UACC-257 = assay: Anticancer activity against human UACC257 cells after 48 hrs by sulforhodamine B assay; details: UACC-257, 48 h; outline: as §1
A549 = assay: Anticancer activity against human A549 cells after 48 hrs by sulforhodamine B assay; details: A549, 48 h; outline: as §2
MDA-N = assay: Anticancer activity against human MDA-N cells after 48 hrs by sulforhodamine B assay; outline: as §2
LOX IMVI = assay: Anticancer activity against human LOXIMVI cells after 48 hrs by sulforhodamine B assay; outline: as §2
SNB-75 = assay: Anticancer activity against human SNB75 cells after 48 hrs by sulforhodamine B assay; details: SNB-75, 48 h; outline: as §1
COLO 205 = assay: Anticancer activity against human COLO205 cells after 48 hrs by sulforhodamine B assay; details: COLO 205, 48 h; outline: as §2
ACHN = assay: Anticancer activity against human ACHN cells after 48 hrs by sulforhodamine B assay; outline: as §2
NCI/ADR-RES = assay: Anticancer activity against human NCI/ADR-RES cells after 48 hrs by sulforhodamine B assay; outline: as §2
EKVX = assay: Anticancer activity against human EKVX cells after 48 hrs by sulforhodamine B assay; outline: as §2
SF-295 = assay: Anticancer activity against human SF295 cells after 48 hrs by sulforhodamine B assay; details: SF-295, 48 h; outline: as §2
KM12 = assay: Anticancer activity against human KM12 cells after 48 hrs by sulforhodamine B assay; details: KM12, 48 h; outline: as §2
HCC 2998 = assay: Anticancer activity against human HCC2998 cells after 48 hrs by sulforhodamine B assay; details: HCC 2998, 48 h; outline: as §2
UACC-62 = assay: Anticancer activity against human UACC62 cells after 48 hrs by sulforhodamine B assay; details: UACC-62, 48 h; outline: as §1
NCI-H522 = assay: Anticancer activity against human NCI-H522 cells after 48 hrs by sulforhodamine B assay; details: NCI-H522, 48 h; outline: as §2
HT-29 = assay: Anticancer activity against human HT-29 cells after 48 hrs by sulforhodamine B assay; details: HT-29, 48 h; outline: as §2
SW-620 = assay: Anticancer activity against human SW620 cells after 48 hrs by sulforhodamine B assay; details: SW-620, 48 h; outline: as §1
A498 = assay: Anticancer activity against human A498 cells after 48 hrs by sulforhodamine B assay; details: A498, 48 h; outline: as §2
TK-10 = assay: Anticancer activity against human TK10 cells after 48 hrs by sulforhodamine B assay; details: TK-10, 48 h; outline: as §1
PC-3 = assay: Anticancer activity against human PC3 cells after 48 hrs by sulforhodamine B assay; details: PC-3, 48 h; outline: as §2
OVCAR-3 = assay: Anticancer activity against human OVCAR-3 cells after 48 hrs by sulforhodamine B assay; details: OVCAR-3, 48 h; outline: as §2

GI50 (SK-MEL-2): 15.8 µM
GI50 (OVCAR-5): 19.5 µM
GI50 (SK-MEL-28): 17.8 µM
GI50 (U-251): 17.4 µM
GI50 (OVCAR-8): 18.2 µM
GI50 (786-0): 20 µM
GI50 (HCT-116): 18.2 µM
GI50 (HCT-15): 17.8 µM
GI50 (SK-OV-3): 17.8 µM
GI50 (SK-MEL-5): 17.8 µM
GI50 (NCI-H322M): 25.7 µM
GI50 (T47D): 15.5 µM
GI50 (CCRF-CEM): 23.4 µM
GI50 (OVCAR-4): 18.6 µM
GI50 (A549): 15.8 µM
GI50 (COLO 205): 16.2 µM
GI50 (ACHN): 18.2 µM
GI50 (HCC 2998): 19.1 µM
GI50 (NCI-H522): 17 µM
GI50 (HT-29): 19.5 µM
GI50 (SW-620): 20.9 µM
GI50 (PC-3): 18.2 µM
GI50 (OVCAR-3): 16.6 µM
SMILES: CCC(NC(=O)Nc1nc2ccccc2s1)(C(F)(F)F)C(F)(F)F
GI50 (SN12C): 16.2 µM
GI50 (IGROV-1): 17 µM
GI50 (CAKI-1): 19.1 µM
GI50 (SR): 17 µM
GI50 (SF-539): 18.2 µM
GI50 [1]: 21.4 µM
GI50 (HOP-92): 19.1 µM
GI50 (HOP-62): 17.8 µM
GI50 (RXF 393): 17.4 µM
GI50 (M14): 18.6 µM
GI50 (UO-31): 4.68 µM
GI50 (UACC-257): 20 µM
GI50 (MDA-N): 18.6 µM
GI50 (LOX IMVI): 18.2 µM
GI50 (SNB-75): 1.45 µM
GI50 (NCI/ADR-RES): 19.5 µM
GI50 (EKVX): 17 µM
GI50 (SF-295): 17 µM
GI50 (KM12): 20.4 µM
GI50 (UACC-62): 15.5 µM
GI50 (A498): 13.5 µM
GI50 (TK-10): 21.9 µM

SMILES: O=C(Nc1nc2ccccc2s1)NC(C(F)(F)F)C(F)(F)F
GI50 (SN12C): 14.1 µM
GI50 (SK-MEL-2): 22.9 µM
GI50 (OVCAR-5): 27.5 µM
GI50 (IGROV-1): 38 µM
GI50 (SK-MEL-28): 35.5 µM
GI50 (U-251): 24.5 µM
GI50 (OVCAR-8): 33.9 µM
GI50 (CAKI-1): 28.8 µM
GI50 (786-0): 28.8 µM
GI50 (HCT-116): 16.6 µM
GI50 (HCT-15): 25.7 µM
GI50 (SK-OV-3): 30.9 µM
GI50 (SR): 25.7 µM
GI50 (SK-MEL-5): 15.5 µM
GI50 (NCI-H322M): 18.2 µM
GI50 (SF-539): 26.9 µM
GI50 (T47D): 17 µM
GI50 [1]: 26.9 µM
GI50 (HOP-92): 33.9 µM
GI50 (CCRF-CEM): 33.1 µM
GI50 (HOP-62): 38 µM
GI50 (RXF 393): 28.2 µM
GI50 (M14): 19.1 µM
GI50 (UO-31): 3.24 µM
GI50 (OVCAR-4): 28.8 µM
GI50 (UACC-257): 20.4 µM
GI50 (A549): 26.9 µM
GI50 (MDA-N): 23.4 µM
GI50 (LOX IMVI): 22.9 µM
GI50 (SNB-75): 17 µM
GI50 (COLO 205): 17.8 µM
GI50 (ACHN): 28.2 µM
GI50 (NCI/ADR-RES): 27.5 µM
GI50 (EKVX): 20.9 µM
GI50 (SF-295): 23.4 µM
GI50 (KM12): 29.5 µM
GI50 (HCC 2998): 20 µM
GI50 (UACC-62): 24.5 µM
GI50 (NCI-H522): 14.1 µM
GI50 (HT-29): 19.5 µM
GI50 (SW-620): 33.9 µM
GI50 (A498): 20 µM
GI50 (TK-10): 31.6 µM
GI50 (PC-3): 25.1 µM
GI50 (OVCAR-3): 18.2 µM
